SIRT5 block: SIRT5 desuccinylase inhibitors, primary screen, biochemical, fluorescence imaging, single point, set 5. NAD-dependent protein deacylase sirtuin-5, mitochondrial (Homo sapiens), Q9NXA8. Purified SirT5, succinyl-peptide AMC, trypsin-coupled fluorescence. inhibition, % at 15 µM. 330,000 tested, 1.1% active. AID 652115, 2013; in the data active means inhibition above about 15%; inconclusive means no clear call, values can overlap the other calls
Target sequence (Q9NXA8 whole entry, looked up): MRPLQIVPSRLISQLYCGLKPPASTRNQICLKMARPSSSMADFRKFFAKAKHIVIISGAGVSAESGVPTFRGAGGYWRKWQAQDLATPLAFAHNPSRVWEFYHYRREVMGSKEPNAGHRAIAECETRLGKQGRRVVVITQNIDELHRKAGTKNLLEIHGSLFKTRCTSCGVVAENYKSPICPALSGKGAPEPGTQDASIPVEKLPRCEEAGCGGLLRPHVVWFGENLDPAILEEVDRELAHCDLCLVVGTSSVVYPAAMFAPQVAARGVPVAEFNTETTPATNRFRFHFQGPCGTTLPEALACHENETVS
E-sel inducer: E-selectin induction in HUVECs, primary screen, imaging, HUVEC, immunofluorescence imaging, single point. P16581. activation, % at 7.58 µM. AID 686992, 2013. 260,000 tested, 0.37% active. normalized: neutral wells 0, TNF-alpha wells 100;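 active means mean E-selectin-positive cell signal at least 10% of the positive control, reached in at least 60% of replicates, without over 20% cell loss; inconclusive means no rule given, readout overlaps actives, possibly toxicity-flagged; inactive means the rest, including those meeting only one limit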
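System: HUVEC, human umbilical vein endothelial cells; quantity: 3,000 cells/well; buffer or medium: EGM-2 medium, gelatin-coated wells; dosing: single-point compound dose; detection: immunofluorescence imaging; evaluation: % PE-positive cells; benchmarks: TNF-alpha, DMSO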
DENV2 CPE: inhibitors of DENV2 cytopathic effect, primary screen, cell-based, plate reader, single concentration | CPE inhibition, % at 9.99 µM | AID 651640, 2012 | DENV2-infected cells, cytopathic effect rescue | 350,000 tested, 1.7% active; in the data active means CPE inhibition above about 20%, passing the limit was not always enough; inconclusive means no clear call, values can overlap the other calls; tested in BHK-21 cells;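 further: 0% = median of neutral control wells and 100% = median of positive control wells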
The depositor's hits bear a star; ? = inconclusive; · = no result given. This is a sample that favours compounds with a hit; in the whole collection about 2.8% have one here.

SMILES | SIRT5 block | E-sel inducer | DENV2 CPE
CC(=O)N1[C@H](CO)[C@H](c2ccccc2)[C@H]1CN(C)C(=O)c1ccccc1F | -4 | 0 | -6
Cc1ccccc1S(=O)(=O)N1C[C@H](O)COC[C@H]2O[C@H](CC(=O)N3CCN(C)CC3)CC[C@@H]21 | 1 | 0 | -2
CCOC(=O)c1ccc(-c2c(-c3ccc4c(c3)OCO4)noc2-c2ccsc2)cc1F | -2 | 0 | -15
CN=C(Nc1cc(C)nn1-c1ccccc1)c1ccccc1F | 16* | · | -1
C[C@@H]1CCCCO[C@H](CN(C)Cc2ccc(C(F)(F)F)cc2)[C@@H](C)CN([C@@H](C)CO)C(=O)c2cc(NS(=O)(=O)c3cccs3)ccc2O1 | 17* | 0 | ?
CCOc1ccc(NC(=O)CSc2ccc3nnc(-c4ccccn4)n3n2)cc1 | 18* | 0 | -10
Cc1cccc(S(=O)(=O)N2C[C@@H]3N[C@H](C2)C3c2ccc(-c3cccc(C#N)c3)cc2)c1 (stereo partly drawn) | 6 | 0 | 2
COc1ccc(NC(=O)N2CC(=O)N3[C@@H](CO)[C@H](c4ccc(-c5ccccc5)cc4)[C@@H]3C2)cc1 | 3 | 0 | -4
CC(C)C[C@@H](CNCC(=O)[C@H](CC(C)C)NC(=O)c1[nH]cnc1C(=O)N[C@@H](C)CN)NC(=O)c1nc[nH]c1C(=O)N[C@@H](CC(C)C)C(=O)O | 1 | 0 | -12
COC(=O)C[C@@H]1CC[C@H]2[C@H](COc3ccc(NC(=O)Cc4cccs4)cc3C(=O)N2C)O1 | · | 0 | ·
C[C@@H]1CN([C@H](C)CO)S(=O)(=O)c2ccc(C3=CCCC3)cc2O[C@@H]1CN(C)C(=O)c1ccncc1 | -1 | 0 | -2
CC(C)COC(=O)N(C)C[C@H]1OCc2ccccc2-c2c(n(C)c3ccccc23)C(=O)N([C@@H](C)CO)C[C@@H]1C | 7 | -4 | 11
CN(C)C(=O)CCC(=O)N1CCCC(N2CCN(c3cccc(C(F)(F)F)c3)CC2)C1 (stereo not drawn) | -1 | 0 | 2
CCCCC(=O)Nc1cc([N+](=O)[O-])ccc1F | -2 | · | 0
CCS(=O)(=O)Nc1ccc2c(c1)C(=O)N(C)C[C@@H](OC)[C@@H](C)CN(C(=O)C1CC1)[C@H](C)CO2 | 1 | 0 | 9
O=C(C[C@@H]1C=C[C@H](NS(=O)(=O)c2ccccc2)[C@@H](CO)O1)NCc1ccccc1F | 2 | 0 | -1
C[C@H]1CN([C@@H](C)CO)C(=O)CCCn2nncc2CO[C@H]1CN(C)S(=O)(=O)c1cccc(F)c1 | 0 | 1 | -4
O=C(c1ccccc1)N1[C@H](CO)[C@H](c2ccccc2)C12CN(CCC(F)(F)F)C2 | -5 | 0 | 20*
COc1ccc(NS(=O)(=O)c2cccc(Cl)c2Cl)cc1S(=O)(=O)N1CCCCC1 | -3 | 134* | -1
CNC[C@@H]1Oc2ccc(NS(=O)(=O)c3cn(C)cn3)cc2C(=O)N([C@@H](C)CO)C[C@H]1C | -9 | -2 | 23*
O=C(Nc1ccc(C(F)(F)F)cc1)N1[C@@H]2CNC[C@H]1C2c1ccc(-c2ccc(F)cc2)cc1 (stereo partly drawn) | 4 | 0 | -3
C[C@@H]1CN([C@H](C)CO)C(=O)c2cccc(NC(=O)CCCCCC(=O)Nc3ccccc3N)c2O[C@@H]1CN(C)Cc1ccc(-c2ccccc2)cc1 | 14 | 0 | 36*
O=C(C[C@@H]1C=C[C@H](NC(=O)c2ccc3c(c2)OCO3)[C@H](CO)O1)NCc1ccc(Cl)cc1 | 0 | 1 | -5
NC(=O)c1ccc(NC(=O)CCCc2nc(-c3ccccc3Cl)no2)cc1 | 18* | · | ·
COc1ccc(S(=O)(=O)N2CCN(CC(=O)NC3CC3)CC2)cc1 | 2 | -4 | 23*
CC(=O)N1CC(=O)N2[C@H](C1)[C@@H](c1ccc(C#Cc3cccnc3)cc1)[C@@H]2CO | 4 | 0 | 1
Cc1cccc(S(=O)(=O)N2CC[C@@H]3[C@H](CO)Nc4ccc(-c5ccccc5F)cc4[C@@H]32)c1 | · | 1 | -8
O=C(NC1CCCCC1)[C@@H]1[C@@H](CO)[C@@H]2Cn3c(cccc3=O)[C@H]1N2CC1CCCCC1 | 19* | 0 | ?
COc1ccc2c3c(n(C)c2c1)[C@H](CO)N(C(=O)NC(C)C)CC31CCN(Cc2nccs2)CC1 | -2 | 0 | -3
